Measured values as given in ChEMBL document CHEMBL3393007, “IND-2, a pyrimido[1″,2″:1,5]pyrazolo[3,4-b]quinoline derivative, circumvents multi-drug resistance and causes apoptosis in colon cancer cells” (Bioorg Med Chem, 2015).

What was measured:
[1] = Cytotoxicity against human HCT116 cells after 72 hrs by MTT assay; assay type: functional, cell-based; details: HCT-116, 72 h
Summary of the method: (§1)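 HCT-116, HCT-15, HT-29, DU-145, PC-3 or HEK293/pcDNA3.1 cells in DMEM with 10% FBS were trypsinised and seeded at 5×10^3 cells/well. They received compound at 0.1–100 μM for 72 hr, then MTT (4 mg/mL) for 4 hr. Formazan was dissolved in DMSO and A570 read. IC50 by Bliss method from survival curves; ≥3 experiments, each in triplicate.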

[2] = Cytotoxicity against human S1 cells after 72 hrs by MTT assay; assay type: functional, cell-based; details: S1, 72 h
Summary of the method: (§2)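 Seeding was 6×10^3 cells/well (MDCK, NIH/3T3, MCF-7, MDA-MB-231, LS-180, LS-174, LoVo, S1) after trypsinisation, in DMEM with 10% FBS. Compound at 0.1–100 μM for 72 hr, then MTT (4 mg/mL) for 4 hr. Formazan dissolved in DMSO, absorbance at 570 nm. IC50 by Bliss method; means ± SD, ≥3 experiments in triplicate.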

[3] = Cytotoxicity against human PC3 cells after 72 hrs by MTT assay; assay type: functional, cell-based; details: PC-3, 72 h; summary of the method: as §1
DU-145 = experiment: Cytotoxicity against human DU145 cells after 72 hrs by MTT assay; assay type: functional, cell-based; details: DU-145, 72 h; summary of the method: as §1
2008 = experiment: Cytotoxicity against human 2008 cells after 72 hrs by MTT assay; assay type: functional, cell-based; details: Homo sapiens, 2008, 72 h
Summary of the method: (§3)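 MTT assay over 0.1–100 μM with a 72 hr exposure, then 4 hr with MTT (4 mg/mL). Formazan dissolved in DMSO, A570 read. IC50 from survival curves (Bliss method); three independent experiments in triplicate; 100 μM taken as cut-off.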

A2780 = experiment: Cytotoxicity against human A2780 cells after 72 hrs by MTT assay; assay type: functional, cell-based; details: A2780, 72 h; summary of the method: as §3
HepG2 = experiment: Cytotoxicity against human HepG2 cells after 72 hrs by MTT assay; assay type: functional, cell-based; details: HepG2, 72 h; summary of the method: as §3
MCF7 = experiment: Cytotoxicity against human MCF7 cells after 72 hrs by MTT assay; assay type: functional, cell-based; details: MCF7, 72 h; summary of the method: as §2
MDA-MB-231 = experiment: Cytotoxicity against human MDA-MB-231 cells after 72 hrs by MTT assay; assay type: functional, cell-based; details: MDA-MB-231, 72 h; summary of the method: as §2
MDCK = experiment: Cytotoxicity against MDCK cells after 72 hrs by MTT assay; assay type: cell-based; details: Canis lupus familiaris; summary of the method: as §2
[4] = Cytotoxicity against mouse NIH/3T3 cells after 72 hrs by MTT assay; assay type: cell-based; details: NIH3T3, 72 h; summary of the method: as §2
HEK293 = experiment: Cytotoxicity against HEK293 cells expressing pcDNA3.1 after 72 hrs by MTT assay; assay type: cell-based; details: Homo sapiens, HEK293, 72 h; summary of the method: as §1

**Q.** Which results are given for `Cc1cc(N(C)C)n2nc3nc4ccccc4cc3c2n1`?
**A.** IC50 [1]: 53.6 µM; IC50 [2]: 58.3 µM; IC50 [3]: 88.8 µM; IC50 (DU-145): 28.6 µM; IC50 2008: 47.9 µM; IC50 (A2780): 49.9 µM; IC50 (HepG2): 67.9 µM; IC50 (MCF7): 79.6 µM; IC50 (MDA-MB-231): 44.8 µM

**Q.** With `CCN(CC)CCNc1cc(C)nc2c3cc4ccccc4nc3nn12` as the compound, how does the IC50 [2] read?
**A.** Its IC50 is 44.6 µM.

**Q.** And the IC50 [3]?
**A.** The IC50 was 62.5 µM.

**Q.** And the IC50 2008?
**A.** The IC50 was 78.1 µM.

**Q.** And the IC50 (A2780)?
**A.** Its IC50 is 87.5 µM.

**Q.** What about the IC50 (HepG2) of the same compound?
**A.** The IC50 was 67.4 µM.

**Q.** And the IC50 (MCF7)?
**A.** Its IC50 is 53.5 µM.

**Q.** And the IC50 (MDA-MB-231)?
**A.** Its IC50 is 58.8 µM.

**Q.** And the IC50 (MDCK)?
**A.** The IC50 was 41.6 µM.

**Q.** What about the IC50 [4] of the same compound?
**A.** Its IC50 is 48.2 µM.

**Q.** With `Cc1cc(NCCCN(C)C)n2nc3nc4ccccc4cc3c2n1` as the compound, how does the IC50 [2] read?
**A.** The IC50 was 83.4 µM.

**Q.** And the IC50 [3]?
**A.** The IC50 was 60.5 µM.

**Q.** And the IC50 2008?
**A.** The IC50 was 87.6 µM.

**Q.** And the IC50 (A2780)?
**A.** Its IC50 is 65.8 µM.

**Q.** What about the IC50 (HepG2) of the same compound?
**A.** The IC50 was 73.2 µM.

**Q.** And the IC50 (MCF7)?
**A.** The IC50 was > 100 µM.

**Q.** And the IC50 [4]?
**A.** The IC50 was > 100 µM.

**Q.** What about the IC50 (HEK293) of the same compound?
**A.** Its IC50 is 39.9 µM.

**Q.** For `CCN(CC)CCCNc1cc(C)nc2c3cc4ccccc4nc3nn12`, which IC50 [2] is on record?
**A.** The IC50 was 53.7 µM.

**Q.** What about the IC50 [3] of the same compound?
**A.** Its IC50 is 78.5 µM.

**Q.** What about the IC50 2008 of the same compound?
**A.** Its IC50 is 65.3 µM.

**Q.** What about the IC50 (A2780) of the same compound?
**A.** Its IC50 is 55.7 µM.

**Q.** And the IC50 (HepG2)?
**A.** Its IC50 is 89.9 µM.

**Q.** What about the IC50 (MDA-MB-231) of the same compound?
**A.** Its IC50 is 34.6 µM.

**Q.** And the IC50 [4]?
**A.** The IC50 was > 100 µM.

**Q.** And the IC50 (HEK293)?
**A.** Its IC50 is 41.8 µM.

**Q.** With `Cc1cc(N2CCOCC2)n2nc3nc4ccccc4cc3c2n1` as the compound, how does the IC50 [1] read?
**A.** Its IC50 is 88.9 µM.

**Q.** And the IC50 [2]?
**A.** Its IC50 is 67.4 µM.

**Q.** And the IC50 [3]?
**A.** Its IC50 is 78.3 µM.

**Q.** What about the IC50 2008 of the same compound?
**A.** Its IC50 is > 100 µM.

**Q.** And the IC50 (A2780)?
**A.** The IC50 was > 100 µM.

**Q.** What about the IC50 (HepG2) of the same compound?
**A.** The IC50 was > 100 µM.

**Q.** And the IC50 (MCF7)?
**A.** Its IC50 is 98.4 µM.

**Q.** And the IC50 (MDA-MB-231)?
**A.** Its IC50 is 88.2 µM.

**Q.** What about the IC50 (MDCK) of the same compound?
**A.** The IC50 was > 100 µM.

**Q.** What about the IC50 [4] of the same compound?
**A.** Its IC50 is > 100 µM.
